Screening data from PubChem.
Most compounds without a hit are left out; they make up all but 1.9% or so of the library.
UBC13 inh: UBC13 polyubiquitin chain formation inhibitors, primary screen, biochemical, TR-FRET, uHTS | inhibition, % at 20 µM | 0.47% of 330,000 active | Ubiquitin-conjugating enzyme E2 N (Homo sapiens), P61088; in the data active = inhibition above about 45%, passing the limit was not always enough
Neddyl block: inhibitors of cullin neddylation, primary screen, biochemical, TR-FRET, uHTS, NAE and Ubc12; NEDD8-conjugating enzyme Ubc12 (Homo sapiens) + NEDD8-activating enzyme E1 regulatory …; inhibition, % at 25 µM; 0.58% of 360,000 active; AID 651699, 2012; in the data active = inhibition above about 36%
Target sequence (P61081 whole entry, looked up): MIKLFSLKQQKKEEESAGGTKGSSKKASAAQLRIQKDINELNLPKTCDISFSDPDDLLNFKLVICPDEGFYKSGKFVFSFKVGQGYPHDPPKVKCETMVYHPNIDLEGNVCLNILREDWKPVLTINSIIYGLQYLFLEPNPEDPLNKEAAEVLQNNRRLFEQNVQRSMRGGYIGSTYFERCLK
Target sequence (Q13564 whole entry, looked up): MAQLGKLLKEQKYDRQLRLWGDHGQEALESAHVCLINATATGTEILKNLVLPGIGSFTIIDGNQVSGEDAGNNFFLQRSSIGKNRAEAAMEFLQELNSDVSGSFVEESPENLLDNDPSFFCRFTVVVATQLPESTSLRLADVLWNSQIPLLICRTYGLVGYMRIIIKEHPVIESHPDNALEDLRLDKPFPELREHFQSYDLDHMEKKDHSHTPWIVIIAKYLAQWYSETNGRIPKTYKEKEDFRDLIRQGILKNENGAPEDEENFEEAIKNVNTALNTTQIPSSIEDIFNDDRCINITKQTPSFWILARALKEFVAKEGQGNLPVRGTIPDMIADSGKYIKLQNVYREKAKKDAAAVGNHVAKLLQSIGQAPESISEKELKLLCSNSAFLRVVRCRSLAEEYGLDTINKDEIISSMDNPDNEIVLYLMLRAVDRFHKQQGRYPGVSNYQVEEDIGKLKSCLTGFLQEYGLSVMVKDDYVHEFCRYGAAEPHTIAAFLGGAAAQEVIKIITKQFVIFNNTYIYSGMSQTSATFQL
SR-BI DiI inh: inhibitors of SR-BI mediated HDL lipid uptake, primary screen, ldlA[mSR-BI] cells, fluorescence, single point; inhibition, % at 12.5 µM; 0.96% of 320,000 active; ldlA[mSR-BI] CHO cells, DiI-HDL uptake fluorescence, 3 h;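 active = mean replicate inhibition of at least 70% and a set share of replicates each scoring 70 or more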;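 also: 0% = median of neutral control wells and 100% = median of positive control wells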
SR-BI uptake up: activators of SR-BI mediated DiI-HDL uptake, primary screen, ldlA[mSR-BI] CHO cells, DiI fluorescence. 3 h; 100 = double the neutral-control signal. 0.096% of 320,000 active. AID 504775, 2011. activation, % at 12.5 µM;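 active = mean replicate activation of at least 60% and every replicate at or above 60%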;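 also: 0% = median plate neutral-control signal and 100% = twice that signal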
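Test system: SR-BI-overexpressing, LDLR-lacking CHO cells. Measured by: DiI fluorescence, bottom read. Medium: Ham's F12 with 0.5% BSA, HEPES 25 mM, pH 7.4. Timing: 3 h uptake period with compound, 37 °C.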
Casp3 UBC13 ctr: CASP3 inhibitor validation, counterassay for project on UBE2N polyubiquitination blockers, biochemical, one dose; shares compounds with UBC13 inh; inhibition, % at 20 µM; Recombinant caspase-3, Caspase-Glo 3/7 luminescence, 60 min; 4% of 1,400 active; AID 488856, 2010;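 active = mean inhibition across replicates above about 26%, limit read from the data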;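 also: plate controls were DMSO with caspase-3 for no effect and DMSO wells lacking enzyme for full effect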
UBC13 conf: UBC13 polyubiquitination inhibitors, single-point retest, confirmation, biochemical, TR-FRET, single concentration; shares compounds with UBC13 inh; inhibition, % at 10 µM; 68% of 1,400 active; AID 488859, 2010; in the data active = inhibition above about 45%
Numbers without * were called inactive; u = inconclusive; x = no result given.

SMILES	UBC13 inh	Neddyl block	SR-BI DiI inh	SR-BI uptake up	Casp3 UBC13 ctr	UBC13 conf
CCN1CCN(c2cc(C)c3cc(NC(=S)N4CCN(c5ccc(F)cc5)CC4)ccc3n2)CC1	46.9*	18.0	x	x	2.4	42.6
OCCNc1nc(Nc2cc(Cl)ccc2OC2CCCC2)nc(N2CCCC2)n1	52.1*	-21.0	29.2	-29.2	1.5	36.7
CC(=O)/C(=C/N(C)C)C(=O)Nc1ccc(Cl)cc1Cl	1.2	0.5	9.2	-9.2	x	x
O=C(Cn1nc(-c2nn(CC(=O)c3ccccc3)c3[n+]2CCCCC3)[n+]2c1CCCCC2)c1ccccc1	78.1*	-4.9	x	x	1.8	13.2
CCSc1ccccc1C(=O)N1CCN(Cc2ccc3c(c2)OCO3)CC1	99.1*	7.0	-12.6	12.6	-0.8	9.1
Cc1cc2c(SCC(=O)Nc3cccc(O)c3)ncnc2s1	x	-31.3	-6.4	6.4	x	x
CCn1c(=O)cc(C(F)(F)F)[nH]c1=S	55.3*	-4.3	-0.4	0.4	-1.3	u
CN(C)CCCNC(=O)CC1C[C@H](C(=O)N2CCCCC2)[C@@]2(CCc3ccccc3)c3[nH]c4ccccc4c3CCN2C1=O (stereo not given in full)	47.1*	0.2	-2.5	2.5	0.1	16.9
N#Cc1ccc(CN2C=NS(=O)(=O)c3ccccc32)cc1	0.5	-9.1	-10.0	10.0	x	x
CCNC(=S)NNC(=O)c1ccccc1Cl	0.4	-5.1	1.1	-1.1	x	x
COc1cc(-c2noc(C)c2/C=C/c2ccc(C(=O)O)cc2)cc(OC)c1OC	-16.1	-36.1	-11.4	11.4	x	x
Cc1ccc(C(=O)NCCN2C3=NC[C@H](C(C)C)N3C[C@H]2Cc2ccc(O)cc2)cc1Br	50.5*	-3.3	-14.5	14.5	-0.1	22.8
COc1ccc(-c2nc3c4ccccc4ccn3c2CN2CCCCC2)cc1	10.8	27.1	48.2	-48.2	x	x
C#CCOCCOCCOCCNc1nc(N2CCN(C(=O)[C@H]([C@@H](C)CC)n3cc([C@@H](N)Cc4ccc(O)cc4)nn3)CC2)nc(N2CCN(C(=O)[C@H](CCCCN)n3cc([C@@H](N)CO)nn3)CC2)n1	97.6*	x	x	x	-2.6	73.1*
COc1ccc(CNn2c(C)nc3ccccc3c2=O)cc1	47.0*	-5.0	10.2	-10.2	-2.2	48.9*
CCOC(=O)c1[nH]c(C)c(C(=O)OCc2ccccc2F)c1C	3.0	-27.2	34.1	-34.1	x	x
COc1cc2c(cc1OC)C(c1cccs1)NCC2 (stereo not given)	1.0	-0.7	-9.7	9.7	x	x
COc1ccc(C[C@H]2CN3C(=NC[C@@H]3C(C)C)N2CCNC(=O)c2ccc(C)c(Br)c2)cc1	60.5*	-5.3	1.3	-1.3	-4.5	34.2
COCCN1C(=O)N(c2cccc(OC)c2)C(=O)C1CC(=O)Nc1ccc(Cl)cc1 (stereo not given)	-7.6	3.0	5.5	-5.5	x	x
CC1CCCCC12NC(=O)N(CC(=O)OCc1cccc(F)c1)C2=O (stereo not given)	14.8	8.5	-7.6	7.6	x	x
CCOC(=O)C1=C(COC(=O)c2ncc(Cl)c(Cl)c2Cl)NC(=O)NC1C (stereo not given)	75.7*	0.9	-5.7	5.7	-1.9	87.4*
CC(=O)Nc1ccc(N/C=C(\C=O)c2nc3ccccc3o2)cc1	5.8	x	26.4	-26.4	x	x
COc1ccccc1NC(=O)Nc1nc(C(C)(C)C)cs1	53.2*	7.4	56.1	-56.1	-2.1	54.8*
CC1CCN(CCCn2c(=S)[nH]c3c(sc4ccccc43)c2=O)CC1	17.2	-288.3	-2.0	2.0	x	x
CC(=O)NC(=S)NNC(=O)COc1ccc([N+](=O)[O-])cc1	12.9	-11.6	-42.5	42.5	x	x
SMILES	UBC13 inh	Neddyl block	SR-BI DiI inh	SR-BI uptake up	Casp3 UBC13 ctr	UBC13 conf
CCN1CCN(Cc2ccc(NC(=O)c3cc(NC(=O)c4ccno4)cc(OC)c3)cc2C(F)(F)F)CC1	27.3	2.3	29.9	-29.9	x	x
Cc1nc2cc(-c3cccc(F)c3)nn2c(C)c1CCC(=O)NC(C)c1ccc2c(c1)OCCO2 (stereo not given)	16.3	x	56.1	-56.1	x	x
CCN(CC)CCCNc1nc2cc(OC)c(OC)cc2c2nc(-c3cccnc3)nn12	20.2	11.9	-7.1	7.1	x	x
COc1ccc(S(=O)(=O)N2CCOCC2)cc1NC(=O)CCCSc1ccccc1	x	4.6	x	x	x	x
CN(C)CCCNc1nc2sc3c(c2c(=O)n1CCc1ccccc1)CCCCC3	49.3*	0.4	-21.2	21.2	-1.2	72.6*
O=C(NCC1CCN(Cc2ccc(Cl)cc2)CC1)C1CCCN(c2ncnc3c2nc2n3CCCCC2)C1 (stereo not given)	78.5*	6.1	42.9	-42.9	-0.6	100.9*
CCC[C@@H](CN[C@@H](CNC)[C@H](C)CC)NCC1CCC(C(C)(C)C)CC1 (stereo not given in full)	63.4*	-9.5	-8.7	8.7	-2.7	60.6*
CN1CCN(c2cc(-c3cc(O)c4ncccc4c3)ccn2)CC1	100.5*	-8.8	-6.7	6.7	14.0	102.1*
CCCCCCCCCCOC(=O)Cn1c(COc2ccc(OC)cc2)[n+](C)c2ccccc21	62.8*	-1.5	-5.9	5.9	5.2	80.9*
CCCCN1CC(N(C)CCN(C)C)CS1(=O)=O (stereo not given)	x	-2.3	x	x	x	x
CC(=O)Nc1ccc(S(=O)(=O)N2CCN(S(=O)(=O)c3ccc(NC(C)=O)cc3)CC2)cc1	-2.9	0.3	1.3	-1.3	x	x
O=C(CCc1ccccc1)NNC(=O)CCc1ccccc1	-3.7	6.7	-7.3	7.3	x	x
O=C(CCN1C(=O)/C(=C/c2ccccc2Cl)SC1=S)NCCCN1CCOCC1	45.0*	-28.0	-17.9	17.9	-0.5	61.3*
